ChEMBL document CHEMBL3588831, “Synthesis and in Vivo Evaluation of [123I]Melanin-Targeted Agents” (J Med Chem, 2015)

Assays:
[1] = Retention time of the compound by HPLC method; assay type: physicochemical
[2] = tested on: Mus musculus; assay: Biodistribution in large gastrointestinal tract of C57BL/6J mouse bearing mouse B16F0 cells at 0.37 to 1.85 MBq, iv after 48 hrs by gamma counting method; assay type: ADME, organism-based; details: in vivo
Outline: (§1)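 Female C57BL/6J mice (5−6 weeks), s.c. inoculated on left flank with 3 × 10^5 B16F0 cells in Ca2+/Mg2+-free PBS, used 11 days later (tumors 2−12 mm). Radiotracer given via tail vein in 100 μL (~0.37 MBq for 1−24 h, 1.85 MBq for 48 h). Organs dissected, weighed, γ-counted, decay corrected. Expressed as % ID/g against injected-dose dilutions. Mean ± SEM, n = 5.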

[3] = tested on: Mus musculus; assay: Biodistribution in large gastrointestinal tract of C57BL/6J mouse bearing mouse B16F0 cells at 0.37 to 1.85 MBq, iv after 6 hrs by gamma counting method; assay type: ADME, organism-based; details: in vivo; outline: as §1
[4] = tested on: Liver; assay: Biodistribution in liver of C57BL/6J mouse bearing mouse B16F0 cells at 0.37 to 1.85 MBq, iv after 1 hr by gamma counting method; assay type: ADME, organism-based; details: in vivo; outline: as §1
[5] = Ratio of AUC in tumor to gastrointestinal tract of C57BL/6J mouse bearing mouse B16F0 cells at 0.37 to 1.85 MBq, iv by gamma counting method; assay type: ADME, organism-based; details: in vivo
Outline: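 Biodistribution in B16F0-bearing C57BL/6J mice given i.v. tail-vein tracer (~0.37 MBq for 1–24 h, 1.85 MBq for 48 h). Sacrifice at 1, 3, 6, 16, 24 and 48 h, then organs dissected, weighed and γ-counted as decay-corrected % ID/g. Tumor AUC divided by each organ AUC; mean of ratios ± SEM, n = 5.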

Retention_time [1] | Drug uptake [2] | Drug uptake [3] | Drug uptake [4] | Ratio [5] | SMILES
16.7 min | 0.1 % ID/g | 23.1 % ID/g | 12.3 % ID/g | 2.9 | O=C(CN1Cc2ccccc2C1=O)N1C[C@H]2CN(Cc3ccc([123I])cc3)C[C@H]2C1
16.6 min | 0.2 % ID/g | 87.1 % ID/g | 19.5 % ID/g | 1.8 | O=C(c1ccc2c(n1)NCCC2)N1CCN(Cc2ccc([123I])cc2)CC1
12.2 min | 0.3 % ID/g | 18.6 % ID/g | 15.9 % ID/g | 5.5 | O=C(c1ccc2cccnc2n1)N1CCN(Cc2ccc([123I])cc2)CC1
14.8 min | 0.6 % ID/g | 17.6 % ID/g | 41.8 % ID/g | 3 | O=C(CN1Cc2ccccc2C1=O)NC1CCN(Cc2ccc([123I])cc2)CC1
